Activity calls are given as the source filed them. No cut-off for these calls is given here.
Experiments:
Mus musculus [1] = assay: Anticonvulsant activity in Albino mouse at 100 mg/kg, ip after 4 hrs by PTZ assay; type: functional, organism-based; set-up: dose 100 mg/kg
Summary of the method: (§1)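 Mice given compound ip at 30, 100 and 300 mg/kg in 30% polyethylene glycol 400 and 10% water, 0.01 mL/g body weight. Three animals per dose. Maximal electroshock (MES) or pentylenetetrazol (PTZ) seizure tests were run 0.5 and 4 h after dosing, and animals protected were counted.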

Mus musculus [2] = assay: Neurotoxicity in Albino mouse at 100 mg/kg, ip after 0.5 hrs by RotoRod test; type: toxicity, organism-based; set-up: dose 100 mg/kg, route intraperitoneal; details: in vivo
Summary of the method: (§2)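 RotoRod neurotoxicity screen in mice dosed ip at 30, 100 and 300 mg/kg, in vehicle of 30% PEG 400 and 10% water (0.01 mL/g). Three animals per dose, tested 0.5 and 4 h after administration. Affected animals were scored per group.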

Mus musculus [3] = assay: Anticonvulsant activity in Albino mouse at 30 mg/kg, ip after 0.5 hrs by PTZ assay; type: functional, organism-based; set-up: dose 30 mg/kg; summary of the method: as §1
Mus musculus [4] = assay: Anticonvulsant activity in Albino mouse at 100 mg/kg, ip after 0.5 hrs by PTZ assay; type: functional, organism-based; set-up: dose 100 mg/kg; summary of the method: as §1
Mus musculus [5] = organism: Mus musculus; assay: Protective index, ratio of TD50 against Albino mouse to ED50 for Albino mouse; type: functional
Mus musculus [6] = assay: Neurotoxicity in Albino mouse at 30 mg/kg, ip after 4 hrs by RotoRod test; type: toxicity, organism-based; set-up: dose 30 mg/kg, route intraperitoneal; details: in vivo; summary of the method: as §2
Mus musculus [7] = assay: Anticonvulsant activity in intraperitoneally dosed Albino mouse at 385 umol/kg by PTZ assay; type: functional, organism-based
Summary of the method: (§3)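 Phase II PTZ test in albino mice dosed ip (30% PEG 400 and 10% water), at the predetermined time of peak effect, in groups of six animals.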

Mus musculus [8] = assay: Neurotoxicity in Albino mouse at 30 mg/kg, ip after 0.5 hrs by RotoRod test; type: toxicity, organism-based; set-up: dose 30 mg/kg, route intraperitoneal; details: in vivo; summary of the method: as §2
Mus musculus [9] = assay: Anticonvulsant activity assessed as time of peak effect in intraperitoneally dosed Albino mouse by MES assay; type: functional
Summary of the method: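 Phase II quantification in albino mice (ip; 30% PEG 400 and 10% water vehicle). Time of peak effect was determined first. Groups of six mice then received different doses at that time. MES ED50 is the dose protecting 50% of animals, in µmol/kg.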

Mus musculus [10] = assay: Neurotoxicity in Albino mouse at 100 mg/kg, ip after 4 hrs by RotoRod test; type: toxicity, organism-based; set-up: dose 100 mg/kg, route intraperitoneal; details: in vivo; summary of the method: as §2
[11] = (§4) Neurotoxicity in intraperitoneally dosed Albino mouse by RotoRod test; type: toxicity, organism-based; details: Albino, in vivo, ip
Summary of the method: (§5)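 Median neurotoxic dose in albino mice given compound ip in 30% PEG 400 and 10% water, at the time of peak effect. Six animals per dose were tested on RotoRod and the percentage showing minimal neurotoxicity was recorded. Where TD50 could not be completed, the highest dose tested is reported.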

Mus musculus [12] = assay: as §4; type: toxicity, organism-based; details: in vivo, ip; summary of the method: as §5
Mus musculus [13] = assay: Anticonvulsant activity in Albino mouse at 30 mg/kg, ip after 4 hrs by PTZ assay; type: functional, organism-based; set-up: dose 30 mg/kg; summary of the method: as §1
Mus musculus [14] = assay: Anticonvulsant activity in Albino mouse at 100 mg/kg, ip after 4 hrs by MES assay; type: functional, organism-based; set-up: dose 100 mg/kg; summary of the method: as §1
Mus musculus [15] = assay: Anticonvulsant activity in Albino mouse at 30 mg/kg, ip after 4 hrs by MES assay; type: functional, organism-based; set-up: dose 30 mg/kg; summary of the method: as §1
Mus musculus [16] = assay: Neurotoxicity in intraperitoneally dosed Albino mouse at 385 umol/kg by RotoRod test; type: toxicity, organism-based; details: in vivo, ip; summary of the method: as §5
Mus musculus [17] = assay: Anticonvulsant activity in Albino mouse at 100 mg/kg, ip after 0.5 hrs by MES assay; type: functional, organism-based; set-up: dose 100 mg/kg; summary of the method: as §1
Mus musculus [18] = assay: Neurotoxicity in intraperitoneally dosed Albino mouse at 362 umol/kg by RotoRod test; type: toxicity, organism-based; details: in vivo, ip; summary of the method: as §5
Mus musculus [19] = assay: Anticonvulsant activity in intraperitoneally dosed Albino mouse at 362 umol/kg by PTZ assay; type: functional, organism-based; summary of the method: as §3

SMILES | Activity (Mus musculus [1]) | Activity (Mus musculus [2]) | Activity (Mus musculus [3]) | Activity (Mus musculus [4]) | PI (Mus musculus [5]) | Activity (Mus musculus [6]) | Activity (Mus musculus [7]) | Activity (Mus musculus [8]) | Activity (Mus musculus [9]) [h] | Activity (Mus musculus [10]) | TD50 [11] [µmol/kg] | Activity (Mus musculus [12]) [%] | Activity (Mus musculus [13]) | Activity (Mus musculus [14]) | Activity (Mus musculus [15]) | Activity (Mus musculus [16]) [%] | Activity (Mus musculus [17]) | Activity (Mus musculus [18]) [%] | Activity (Mus musculus [19])
O=S(=O)(NC1CCCCC1)NC1CCCCC1 | inactive | Non-toxic | inactive | inactive | >2.5 | Non-toxic | inactive | Non-toxic | 0.5 | Non-toxic | > 385 | 0 | inactive | inactive | inactive | 0 | – | – | –
O=S(=O)(NCc1ccccc1)NCc1ccccc1 [BENZYL(BENZYLSULFAMOYL)AMINE] | inactive | Non-toxic | inactive | inactive | >1.5 | Non-toxic | – | Non-toxic | 2 | Non-toxic | > 362 | 0 | inactive | inactive | inactive | – | Active | 0 | inactive

Reference: ChEMBL document CHEMBL1143719, “Design, synthesis, and anticonvulsant activity of some sulfamides” (Bioorg Med Chem, 2007)
